From PubChem
SIAE inh: human SIAE inhibition, primary screen; SIAE FP-Rh probe binding, fluorescence polarization; Q9HAT2; inhibition, % at 9.66 µM; hit rate 0.69% among 370,000;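 active means inhibition above a cutoff: mean of compounds within the control limits plus 3 SD of those, cut at about 17% in these data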;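 further: 0% = plate median of compound wells and 100% = probe without SIAE protein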
Target sequence (Q9HAT2 whole entry, looked up): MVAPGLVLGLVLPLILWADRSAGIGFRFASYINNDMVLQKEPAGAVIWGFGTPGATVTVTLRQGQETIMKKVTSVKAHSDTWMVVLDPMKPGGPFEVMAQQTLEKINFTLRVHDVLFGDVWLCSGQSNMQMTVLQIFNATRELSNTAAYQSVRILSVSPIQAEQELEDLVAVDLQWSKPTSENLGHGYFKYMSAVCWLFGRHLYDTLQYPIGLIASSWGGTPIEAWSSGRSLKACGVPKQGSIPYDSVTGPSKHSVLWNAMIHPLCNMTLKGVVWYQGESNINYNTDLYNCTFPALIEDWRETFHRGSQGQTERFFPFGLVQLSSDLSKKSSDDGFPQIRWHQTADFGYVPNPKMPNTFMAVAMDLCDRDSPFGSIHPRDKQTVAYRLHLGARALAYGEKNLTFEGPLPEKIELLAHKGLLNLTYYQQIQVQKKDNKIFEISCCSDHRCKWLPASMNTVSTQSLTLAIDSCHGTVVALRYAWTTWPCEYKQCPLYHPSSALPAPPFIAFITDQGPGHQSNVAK
ABHD4 inh: inhibits mouse alpha/beta hydrolase domain 4. hit rate 0.54% among 370,000. purified mABHD4, FP-Rh probe fluorescence polarization. Q8VD66. inhibition, % at 8.92 µM;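 active means inhibition exceeding the mean over every tested compound plus 3 SD, cut at about 30% in these data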;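 further: 0% = plate median of compound wells and 100% = S159A mutant with DMSO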
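system = mouse ABHD4 enzyme, wild type | medium = HEPES pH 7.0, NaCl, Pluronic buffer | also added = FP-Rh probe | incubation = Enzyme–compound pre-incubation 45 min, then probe 60 min, both 25 °C | technique = fluorescence polarization, excitation 525 nm, emission 598 nm, BODIPY TMR filters | controls = S159A mutant high control, sample median low control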
rCAG RNA binder: binds r(CAG) RNA repeats; r(CAG) RNA repeat, TO-PRO-1 dye displacement fluorescence; inhibition, % at 3 µM; hit rate 1.3% among 370,000;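 active means inhibition above the plate cutoff, the mean of all test compounds on that plate plus 3 SD, cut at about 35% in these data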;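 further: 0% = DMSO alone and 100% = 100 µM mitoxantrone as full dye displacement; higher means more dye released from RNA so lower well fluorescence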
TCR-CD3 inh: human TCR-CD3 binding inhibition. AID 651800. inhibition, % at 9.4 µM. hit rate 0.37% among 360,000. TAMRA-labeled TCR probe fluorescence, biochemical; in the data active means inhibition above about 19%;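 further: recombinant mutant TCR 2C K166C tagged with TAMRA read by polarization; 0% = receptor in buffer alone and 100% = receptor with positive control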
PRMT1 inh: PRMT1 (human) inhibition, primary screen | recombinant PRMT1, activity-based probe fluorescence polarization | inhibition, % at 2.79 µM | hit rate 1.3% among 370,000;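 active means inhibition above about 21% made by adding two undisclosed values, limit read from the data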
PRMT1 confirm: confirmation of human PRMT1 inhibitors; hit rate 42% among 3,300; AID 687036; recombinant His-PRMT1, activity-based probe fluorescence polarization; shares compounds with PRMT1 inh; inhibition, % at 2.79 µM;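 active means mean inhibition across replicates above the hit cutoff derived for the earlier primary screen, cut at about 22% in these data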
Numbers without * were called inactive; nt = no result shown. Shown are actives, neighbours in structure and some others; about 3.3% of the full set was active somewhere.

SMILES	SIAE inh	ABHD4 inh	rCAG RNA binder	TCR-CD3 inh	PRMT1 inh	PRMT1 confirm
Cc1ccc(-c2cc(-c3ccc(F)cc3)c(C#N)c(N)n2)o1	-10.2	6.7	4.0	-2.5	45.8*	20.1
CCCCOCCCNC(=S)Nc1ccc(S(=O)(=O)N2CCOCC2)cc1	-1.9	-9.8	2.0	1.6	-3.5	nt
CCOC(=O)[C@@]12CCC3=C1N(CCC3)C(=O)[C@H](CC(=O)N1CCN(C(=O)C3CC3)CC1)C2	1.6	5.6	2.4	nt	-0.1	nt
O=C(Cc1cn(Cc2ccccc2)c2ccccc12)Nc1ccc(Oc2cccnc2)cc1	-6.7	-9.1	10.6	-0.6	2.0	nt
COc1ccc(C(c2nnnn2C(C)(C)C)N2CCN(C/C=C/c3ccccc3)CC2)cc1 (stereo unspecified)	-5.8	-2.2	-0.7	-5.8	34.9*	7.2
O=C(CSc1nnc(-c2cccs2)o1)Nc1cccc2ccccc12	-2.6	0.5	1.4	nt	4.7	nt
Cc1cc(-c2ccccc2C(=O)O)on1	0.3	2.1	-1.0	6.0	1.4	nt
CC[n+]1c(C)sc2c3ccsc3ccc21	-7.6	-8.6	4.7	-9.8	37.9*	63.8*
CCCCC(=O)Nc1c(O)c2ccccc2[nH]c1=O	-0.8	-2.6	-1.3	-3.6	30.5*	-3.4
Cc1cccc(/C(N)=N/OC(=O)CCCc2ccccc2)c1	5.5	-1.0	-2.8	1.9	0.2	nt
O=C(N/N=C/c1ccc(N2CCCCC2)o1)c1ccccc1[N+](=O)[O-]	8.3	10.8	11.2	0.7	31.4*	5.3
Cn1c(CS/C(N)=N/N=C/c2ccccc2)c(Br)c(=O)n1-c1ccccc1	6.5	7.8	2.4	-1.0	42.0*	55.7*
O=C(CCCN1C(=O)/C(=C/c2ccccc2)SC1=S)Nc1ccccc1O	-3.1	-10.7	10.8	-2.7	0.7	nt
c1ccc(Cn2ccc3ccc(-c4ccc5ccn(Cc6cccc(Oc7ccccc7)c6)c5c4)cc32)cc1	-0.9	11.4	27.0	nt	0.8	nt
CSc1cnn(Cc2ccccc2)c(=O)c1SCc1ccccc1	-2.5	-1.8	-2.0	-5.2	74.3*	5.5
COc1ccc(C2SCCN2C(=S)Nc2ccc(Cl)cc2)cc1 (stereo unspecified)	-2.5	-9.8	2.7	-2.2	65.6*	9.3
CC(=O)N1CCN(C2=NC(=O)N(c3ccc(Br)cc3)C(=O)C2)CC1	2.7	5.9	5.3	nt	1.1	nt
COc1cc(/C=N/n2cc(-c3ccccc3)[nH]c2=S)cc(OC)c1O	-2.3	12.5	7.3	2.0	47.3*	27.0*
C=CCN1C(=O)[C@@H](CC(=O)NCCCCc2ccccc2)[C@]2(C(=O)OC)CCCCC=C12	4.1	-0.7	-0.3	nt	3.9	nt
CN(C)S(=O)(=O)c1cccc(-n2sc3ccccc3c2=O)c1	-16.4	-40.9	7.8	6.1	101.5*	94.8*
COc1ccc(-c2csc(=Nc3ccccc3)n2CCO)cc1	4.9	-5.4	-1.4	-7.7	59.5*	-5.6
CN(C)S(=O)(=O)c1cccc(-c2nn(-c3ccccc3)cc2/C=C(\C#N)c2nc3ccccc3[nH]2)c1	-109.8	6.1	9.7	6.7	-1.1	nt
CCOc1ccccc1NC(=O)/C(C#N)=C/c1c(C)nn(-c2ccc(F)cc2)c1Cl	0.4	-1.4	0.9	-1.3	1.4	nt
CS/C(=N\S(=O)(=O)c1cccs1)NC(=O)CSc1nc2ccccc2s1	-9.6	-3.4	30.5	14.9	28.3*	33.2*
COc1ccc(C(C(=O)NC(C)(C)C)n2c(=O)c(-c3ccco3)nc3ccccc32)cc1 (stereo unspecified)	-0.6	-15.7	27.7	-8.3	31.1*	6.9
SMILES	SIAE inh	ABHD4 inh	rCAG RNA binder	TCR-CD3 inh	PRMT1 inh	PRMT1 confirm
O[C@H](COc1cccc(C(F)(F)F)c1)CN1CCC(C(O)(c2ccccc2)c2ccccc2)CC1	-8.1	8.4	-2.5	nt	-0.6	nt
CCC(NC(=O)c1ccc2c(c1)c(C)c(C)n2Cc1ccc(-c2ccccc2C#N)cc1)c1ccccc1 (stereo unspecified)	-9.1	-42.5	16.7	nt	2.3	nt
CCCCCC(=O)N(O)C1CC(=O)N(c2ccccc2)C1=O (stereo unspecified)	3.1	-0.2	5.7	5.7	83.6*	85.3*
Cc1ccc(CN(C)C(=O)c2ccc3c(c2)NC(=O)CS3)o1	10.4	4.8	6.8	0.7	39.8*	4.8
C=CCn1c(SCC(=O)Nc2ccc(-c3nc4ccc(C)cc4s3)cc2)nnc1-c1ccccc1	-22.7	4.2	10.2	1.7	3.7	nt
COc1cc(OC)cc(C(=O)NNC(=O)C(=O)Nc2cc(OC)c(Cl)cc2OC)c1	-4.8	-5.0	10.9	6.7	-6.7	nt
CCOC(=O)[C@]12CCCCC/C=C\1N(CCc1ccc(Cl)cc1)C(=O)[C@H]2CC(=O)N1CCN(C(=O)c2ccco2)CC1	5.8	5.1	5.7	nt	4.0	nt
O=C(OC12CCCN(C1)/C(=C/c1ccncc1)C2)C1CCCCC1 (stereo unspecified)	1.6	4.3	1.1	nt	-2.4	nt
O=C(CSc1nc2c(c(=O)[nH]1)CCCC2)N1CCOCC1	4.5	0.7	0.4	nt	-3.9	nt
Cc1ccc(/C=C/C(=O)Nc2cccc3ncccc23)o1	2.6	13.1	1.2	-5.0	69.0*	28.2*
CC(C)NC(=O)c1cc(-c2ccco2)nn1-c1ccc(Cl)cc1	-4.9	-5.8	14.4	-12.6	30.5*	20.3
Cc1ccc(S(=O)(=O)CCC(=O)c2ccc(O)cc2O)cc1	-5.2	-3.7	14.3	-6.7	34.7*	3.6
COc1ccc(CCNC2CC(=O)N(CCc3ccccc3)C2=O)cc1OC (stereo unspecified)	-0.2	7.7	-5.2	3.1	41.7*	-2.4
O=C1CC(NCc2ccc3c(c2)OCO3)C(=O)N1CCc1ccccc1 (stereo unspecified)	-1.1	2.3	-6.2	-9.6	44.2*	14.8
COc1ccc(-c2nc3cc(C)ccn3c2NC(=O)c2ccccc2OC)cc1	-0.9	3.4	1.1	7.8	-3.3	nt
Nc1ccccc1Nc1nc2ccccc2[nH]1	6.3	14.2	5.5	5.7	3.8	nt
O=C1CC(Sc2nnnn2-c2ccccc2)C(=O)N1c1cccc(Cl)c1 (stereo unspecified)	-4.0	1.7	7.0	-4.0	74.1*	79.2*
CC(C)C1Cc2c(sc(NC(=S)NC(=O)c3ccccc3)c2C#N)CO1 (stereo unspecified)	1.3	1.0	2.3	2.8	2.4	nt
COC(=O)[C@]12C[C@H](CC(=O)N3CCN(C(=O)C4CC4)CC3)C(=O)N(CCC3=CCCCC3)C1=C[C@H](C1CCCC1)O[C@@H]2C	1.1	0.8	5.4	nt	5.4	nt
Cc1cc(C)n(CCc2nc(-c3cccs3)cs2)n1	-1.2	5.8	-4.4	0.8	6.4	nt
CC(=O)N(c1cccc(C)c1)C1SC(=O)N(c2ccccc2)C1=O (stereo unspecified)	-8.0	-1.7	-3.6	-1.4	32.1*	22.6*
C=CCCC(=O)N[C@H]1CC[C@@]23CCCN2C(=O)CCC[C@H]3[C@H]1C	11.8	6.9	nt	nt	-2.6	nt
Cc1ccccc1N=Cc1c(O)n(-c2nccs2)c(=O)c2ccccc12	-12.1	10.4	12.2	0.3	1.3	nt
O=C(C[C@@H]1CC[C@H](NC(=O)Nc2ccc(F)cc2)[C@@H](CO)O1)NCc1cccc(F)c1	1.0	-5.7	4.0	-6.8	-0.6	nt
